Reference: ChEMBL document CHEMBL1125383, “Benzazepinone calcium channel blockers. 4. Structure-activity overview and intracellular binding site” (J Med Chem, 1992)

Tests used:
[1] = target: T1, Voltage-gated L-type calcium channel (Rattus norvegicus, UniProt P22002+Q02485+P27732); assay: Percentage decrease in blood pressure at a dose of 135 uM/kg for 12-18 hr in spontaneously hypertensive rats.; format: functional, tissue-based
Method in brief: (§1)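 Spontaneously hypertensive rats, n = 5, given 135 µmol/kg orally; systolic pressure recorded directly; maximum percent fall from predrug control noted within 0-6, 6-12 and 12-18 h windows after dosing; mean of five rats.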

[2] = target: T1, Voltage-gated L-type calcium channel; assay: Percentage decrease in blood pressure at a dose of 135 uM/kg for 0-6 h in spontaneously hypertensive rats.; format: functional, tissue-based; method in brief: as §1
[3] = Concentration required to cause 50% relaxation of maximal contraction in circumferential rabbit aorta strips in response to KCl (100 mM); format: functional, tissue-based, Oryctolagus cuniculus; conditions: Oryctolagus cuniculus, Aorta
[4] = Partition coefficient (logP); format: physicochemical; conditions: octanol/water
[5] = target: T1, Voltage-gated L-type calcium channel; assay: Percentage decrease in blood pressure at a dose of 135 uM/kg for 6-12 hr in spontaneously hypertensive rats.; format: functional, tissue-based; method in brief: as §1
[6] = target: T1, Voltage-gated L-type calcium channel; assay: Percentage decrease in blood pressure at a dose of 270 umol/kg for 12-18 h in spontaneously hypertensive rats.; format: functional, tissue-based
Method in brief: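 Spontaneously hypertensive rats, n = 5, dosed orally at 270 µmol/kg; systolic pressure recorded directly; maximum percent fall from predrug control within the 12-18 h window after dosing; mean of five rats.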

[7] = target: T1, Voltage-gated L-type calcium channel; assay: Percentage decrease in blood pressure at a dose of 135 uM/kg for 0-6 hr in spontaneously hypertensive rats.; format: functional, tissue-based; method in brief: as §1

SMILES	Decrease in blood pressure [1]	Decrease in blood pressure [2]	IC50 [3]	logP [4]	Decrease in blood pressure [5]	Decrease in blood pressure [6]	Decrease in blood pressure [7]
C=CC[C@H]1C(=O)N(CCN(C)C)c2cccc(C(F)(F)F)c2C[C@H]1c1ccc(OC)cc1	29%	24%	100 nM	4.6			
COc1ccc([C@@H]2Cc3c(C)cccc3N(CCN(C)C)C(=O)[C@@H]2OC(C)=O)cc1	12%	6%	2500 nM	1.7	10%		
COc1ccc([C@@H]2Cc3c(C#N)cccc3N(CCN(C)C)C(=O)[C@@H]2OC(C)=O)cc1	9%	9%	120 nM	1.3	7%		
COc1ccc([C@@H]2Cc3c(cccc3[N+](=O)[O-])N(CCN(C)C)C(=O)[C@@H]2OC(C)=O)cc1	14%	16%	370 nM	1.7	12%		
COc1ccc([C@@H]2Cc3c(ccc(Br)c3OC)N(CCN(C)C)C(=O)[C@@H]2OC(C)=O)cc1	11%	18%	580 nM	2.4	12%		
CC[C@H]1C(=O)N(CCN(C)C)c2cccc(C(F)(F)F)c2C[C@H]1c1ccc(OC)cc1	15%	21%	12 nM	4.3	19%		
COc1ccc([C@@H]2Cc3cc(C(F)(F)F)ccc3N(CCN(C)C)C(=O)[C@@H]2SC(C)=O)cc1	23%	13%	68 nM	3.4	18%		
COc1ccc([C@@H]2Cc3c(C(N)=O)cccc3N(CCN(C)C)C(=O)[C@@H]2OC(C)=O)cc1	12%	13%	> 30000 nM	-1	12%		
COc1ccc([C@@H]2Cc3cc(Sc4ccccc4)ccc3N(CCN(C)C)C(=O)[C@@H]2OC(C)=O)cc1	19%	15%	690 nM	3.8	17%		
CCC[C@H]1C(=O)N(CCN(C)C)c2cccc(C(F)(F)F)c2C[C@H]1c1ccc(OC)cc1	24%	14%	950 nM	4.9	19%		
CNC(=O)Oc1ccc2c(c1)C[C@@H](c1ccc(OC)cc1)[C@@H](OC(C)=O)C(=O)N2CCN(C)C	12%	7%	310 nM	0.31	10%		
COc1ccc([C@@H]2Cc3cc(C(F)(F)F)ccc3N(CCN(C)C)C(=O)[C@@H]2OC(C)=O)cc1	18%	19%	1900 nM	2.8	19%		
COc1ccc([C@@H]2Cc3cc(OC(=O)C(C)(C)C)ccc3N(CCN(C)C)C(=O)[C@@H]2OC(C)=O)cc1	16%	13%	5200 nM	2.9	14%		
COc1ccc([C@@H]2Cc3c(ccc(Br)c3OC)N(CCN(C)C)C(=O)[C@@H]2C)cc1	14%	9%	85 nM	3.4	12%		
COc1ccc([C@@H]2Cc3c(cccc3C(F)(F)F)N(CCN(C)C)C(=O)[C@@H]2Cc2ccccc2)cc1	6%	14%	790 nM	5.2	8%		
COc1ccc([C@@H]2Cc3cc(Cl)ccc3N(CCN(C)C)C(=O)[C@@H]2OC(C)=O)cc1		13%		2.2	14%	18%	

SMILES	Decrease in blood pressure [1]	Decrease in blood pressure [2]	IC50 [3]	logP [4]	Decrease in blood pressure [5]	Decrease in blood pressure [6]	Decrease in blood pressure [7]
COc1ccc([C@@H]2Cc3cc(SC)ccc3N(CCN(C)C)C(=O)[C@@H]2OC(C)=O)cc1	21%	19%	600 nM	2	20%		
COc1ccc([C@@H]2Cc3cc(OC(F)F)ccc3N(CCN(C)C)C(=O)[C@@H]2OC(C)=O)cc1	16%	12%	960 nM	1.8	13%		
COc1ccc([C@@H]2Cc3ccccc3N(CCN(C)C)C(=O)[C@@H]2C)cc1	8%	6%	1100 nM	2.5	4%		
COc1ccc([C@@H]2Cc3c(OC)cccc3N(CCN(C)C)C(=O)[C@@H]2C)cc1	8%	7%	420 nM	2.6	10%		
COc1ccc([C@@H]2Cc3cc(SC(C)(C)C)ccc3N(CCN(C)C)C(=O)[C@@H]2OC(C)=O)cc1	14%	10%	9000 nM	3.6	11%		
COc1ccc([C@@H]2Cc3cc(OCc4ccccc4)ccc3N(CCN(C)C)C(=O)[C@@H]2OC(C)=O)cc1	11%	8%	730 nM	3.4	10%		
COc1ccc([C@@H]2Cc3c(C(=O)O)cccc3N(CCN(C)C)C(=O)[C@@H]2OC(C)=O)cc1	10%	8%	> 30000 nM	-4.1	9%		
COc1ccc([C@@H]2Cc3cc(C(F)(F)F)ccc3N(CCN(C)C)C(=O)[C@@H]2NC(C)=O)cc1	10%	12%	9200 nM	1.6	12%		
COc1ccc([C@@H]2Cc3c(Cl)cccc3N(CCN(C)C)C(=O)[C@@H]2OC(C)=O)cc1	11%	9%		2.4	8%		
COc1ccc([C@@H]2Cc3c(C(=O)OCc4ccccc4)cccc3N(CCN(C)C)C(=O)[C@@H]2OC(C)=O)cc1	8%	4%	3500 nM	3.3	8%		
COc1ccc([C@@H]2Cc3cc(C(F)(F)F)ccc3N(CCN(C)C)C(=O)[C@@H]2CC(C)=O)cc1	28%	23%		2.7	28%		
COc1ccc([C@@H]2Cc3cc(Oc4ccccc4)ccc3N(CCN(C)C)C(=O)[C@@H]2OC(C)=O)cc1	16%	16%	440 nM	3.1	12%		
COc1ccc([C@@H]2Cc3c(cccc3C(F)(F)F)N(CCN(C)C(C)=O)C(=O)[C@@H]2OC(C)=O)cc1	5%		4500 nM		1%		2%
COc1ccc([C@@H]2Cc3cc(OC)ccc3N(CCN(C)C)C(=O)[C@@H]2OC(C)=O)cc1	10%	15%		1.2	8%		
COc1ccc([C@H]2CC(=O)N(CCN(C)C)c3cccc(C(F)(F)F)c3C2)cc1	3%	2%	1100 nM	3.1	3%		
COc1ccc([C@@H]2Cc3c(cccc3C(F)(F)F)N(CCN(C)C)C(=O)[C@@H]2O)cc1	28%	21%		2.1	26%		
